From PubChem BioAssay
MrgX1 antagonist = human MrgX1 receptor antagonism, primary screen; 310,000 tested, 1.3% active; MRGX1-HEK293 calcium flux, Fluo-4, BAM8-22 antagonism; active compounds read low; Q96LB2; AID 588676; B-score at 10 µM;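 active means calcium-response B-score plate-corrected more than 3 library SD below zero, starting fluorescence within 5 deviations, no agonist response on first addition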;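 further: peak minus trough fluorescence over baseline after final BAM8-22 challenge near maximal dose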
Kir21 inh = Kir2.1 (mouse) channel inhibition; B-score at 10 µM; 310,000 tested, 0.85% active; HEK293-Kir2.1, FluxOR thallium flux fluorescence; active compounds read low; AID 1672; P35561;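 active means fluorescence ratio B-score at or below minus 3 SD of library scores, with starting-brightness B-score within 2 SD, cut at about -4.2 in these data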;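 further: channel flux triggered by added potassium and thallium sulfate stimulus; B-score of peak minus minimum fluorescence over baseline after thallium stimulus; more negative B-score means stronger Kir2.1 block with less thallium influx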
Target sequence (P35561 whole entry, looked up): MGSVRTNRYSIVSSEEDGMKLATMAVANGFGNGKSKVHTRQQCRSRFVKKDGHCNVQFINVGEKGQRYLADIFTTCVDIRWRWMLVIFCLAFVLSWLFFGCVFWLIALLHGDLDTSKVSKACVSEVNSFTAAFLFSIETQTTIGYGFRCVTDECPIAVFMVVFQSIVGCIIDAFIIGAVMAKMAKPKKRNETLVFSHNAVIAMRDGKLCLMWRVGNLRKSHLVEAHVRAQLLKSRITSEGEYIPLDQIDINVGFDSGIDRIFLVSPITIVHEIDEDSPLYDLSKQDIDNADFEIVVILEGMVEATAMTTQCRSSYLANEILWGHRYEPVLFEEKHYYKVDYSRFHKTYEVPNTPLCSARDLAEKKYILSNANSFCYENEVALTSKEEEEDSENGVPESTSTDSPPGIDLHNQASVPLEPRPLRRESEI
RGS4 act = RGS4 potentiation or activation; B-score at 10 µM; AID 463111; 310,000 tested, 0.92% active; HEK293 M3R/inducible RGS4, carbachol calcium flux Fluo4; active compounds read low;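 active means B-score of the integrated calcium signal more than 4 SD below the library mean, with starting fluorescence not abnormally high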;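 further: negative B-score means reduced calcium response which marks RGS4 activation or potentiation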
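test system = HEK293 cells with stable M3R and inducible RGS4 | schedule = recording 10 s baseline at 1 Hz, 100 s post-agonist | technique = Fluo4-AM (2 µM) calcium-flux fluorescence, kinetic read | measure = Agonist-evoked peak-minus-minimum fluorescence over baseline, integrated ratio, B score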
MrgX1 ag = human MrgX1 receptor agonism, primary screen | B-score at 10 µM | 310,000 tested, 0.44% active | Q96LB2 | MrgX1-HEK293 cells, Fluo-4 calcium fluorescence, agonist mode; active compounds read high;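 active means calcium response B-score plate-corrected fluorescence ratio at least 3 library SD, with starting fluorescence B-score inside 5 SD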
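Assay system: MrgX1-expressing HEK293 cells / Amount: fifteen thousand cells per well / Doses: test compound in the initial addition of three / Timing: cells plated overnight, dye loaded 0.5 h 37 °C, 0.5 h room temperature / Technique: kinetic calcium dye fluorescence, Fluo-4 NW / Control set: positive and negative controls per plate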
RGS4 inh = human RGS4 inhibition; B-score at 10 µM; HEK293 M3R/RGS4 inducible, Fluo-4 calcium flux; active compounds read high; triggered by carbachol at its EC20; AID 463165; P49798; 310,000 tested, 0.45% active;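 active means B-score, a plate-corrected calcium signal, over three deviations above library mean, with baseline fluorescence within five deviations of library mean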;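 further: RGS4 expression induced by doxycycline in cells with stable M3 receptor; B-score is computed from the integrated fluorescence ratio over baseline after carbachol; higher B-score means a larger calcium signal and so more RGS4 inhibition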
Target sequence (P49798 whole entry, looked up): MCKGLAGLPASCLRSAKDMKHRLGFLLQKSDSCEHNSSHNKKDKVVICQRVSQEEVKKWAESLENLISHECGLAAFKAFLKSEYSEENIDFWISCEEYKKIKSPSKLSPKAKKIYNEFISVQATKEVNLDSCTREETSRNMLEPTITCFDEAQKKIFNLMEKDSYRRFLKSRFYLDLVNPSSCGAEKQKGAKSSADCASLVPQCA
MrgX1 PAM = human MrgX1 positive allosteric modulation, primary screen. MrgX1-HEK293, Fluo-4 calcium flux, FDSS; active compounds read high. B-score at 10 µM. AID 588675. 310,000 tested, 0.63% active;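 active means plate-corrected calcium response at least 3 library SD above typical, normal starting fluorescence, not activating the receptor alone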;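 further: compound read alongside a low EC10 to EC30 dose of BAM8-22 agonist; peak minus trough fluorescence over baseline measured at the second addition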
Numbers without * were called inactive. Only some compounds are listed: those with a hit (about 4.1% of all), similar ones and a draw of the others.

Cc1ccc(F)cc1NC(=O)CCc1c(C)nn(-c2ccc(N3CCCCC3)nn2)c1C was read as MrgX1 antagonist inactive, Kir21 inh 0.02, RGS4 act inactive, MrgX1 ag inactive, RGS4 inh inactive and MrgX1 PAM inactive.
`CCN1CCc2c(sc(NC(=O)c3ccc(S(=O)(=O)N(C)c4ccccc4)cc3)c2C(=O)NC)C1` gave MrgX1 antagonist inactive, Kir21 inh -3.33, RGS4 act -7.47*, MrgX1 ag 59.1*, RGS4 inh inactive and MrgX1 PAM inactive.
`Cc1cc(-n2c(C)cc(C(=O)CSc3ncnc4ccccc34)c2C)no1` gave MrgX1 antagonist -4.7*, Kir21 inh 0.84, RGS4 act inactive, MrgX1 ag inactive, RGS4 inh inactive and MrgX1 PAM inactive.
`C/C(=N/NC(=O)c1cc(O)c(O)c(O)c1)c1ccc([N+](=O)[O-])cc1` gave Kir21 inh 0.77, RGS4 act inactive and RGS4 inh inactive.
`COc1c(CC=C(C)C)c(O)cc2oc(=O)c3c4ccc(O)cc4oc3c12` gave MrgX1 antagonist -10.7*, Kir21 inh 0.22, RGS4 act inactive, MrgX1 ag inactive, RGS4 inh inactive and MrgX1 PAM inactive.
Screening CCOC(=O)C1=C(COC(=O)/C=C/c2cccc(OC)c2)NC(=O)NC1C (centres undefined) returned MrgX1 antagonist inactive, Kir21 inh -0.29, RGS4 act -6.96*, MrgX1 ag inactive, RGS4 inh inactive and MrgX1 PAM inactive.
`CS(=O)(=O)N(CC(=O)Nc1ccc(F)c(F)c1)c1cccc([N+](=O)[O-])c1` gave MrgX1 antagonist inactive, Kir21 inh 0.23, RGS4 act inactive, MrgX1 ag inactive, RGS4 inh inactive and MrgX1 PAM 8.55*.
COc1ccc(S(=O)(=O)Cc2ccc(C(=O)N3CCN(C4CCCCC4)CC3)o2)cc1 was read as MrgX1 antagonist inactive, Kir21 inh -0.41, RGS4 act inactive, MrgX1 ag inactive, RGS4 inh inactive and MrgX1 PAM inactive.
`Cc1ccc(C(=O)Nc2ccc(C(=O)O)cc2)cc1S(=O)(=O)Nc1cccc([N+](=O)[O-])c1` gave MrgX1 antagonist inactive, Kir21 inh 1.26, RGS4 act inactive, MrgX1 ag inactive, RGS4 inh inactive and MrgX1 PAM inactive.
Screening COC(=O)[C@H](Cc1ccccc1)NC(=O)c1ccc2ccccc2n1 returned MrgX1 antagonist inactive, Kir21 inh -0.46, RGS4 act inactive, MrgX1 ag inactive, RGS4 inh inactive and MrgX1 PAM inactive.
For Cc1cc(C)nc(SCc2nnc(SCC(=O)N3CCCc4ccccc43)o2)n1 the results were MrgX1 antagonist inactive, Kir21 inh -5.05*, RGS4 act inactive, MrgX1 ag inactive, RGS4 inh inactive and MrgX1 PAM inactive.
Cn1c(O)c(/C=N/NC(=O)c2cc3ccccc3cc2O)c2ccccc21 was read as MrgX1 antagonist inactive, Kir21 inh -6.29, RGS4 act -7.59*, MrgX1 ag 49.8*, RGS4 inh inactive and MrgX1 PAM inactive.
`O=C(CN1CCN(c2ccc(O)cc2)CC1)Nc1ccc2c(c1)OCCO2` gave MrgX1 antagonist inactive, Kir21 inh 2.29, RGS4 act inactive, MrgX1 ag inactive, RGS4 inh inactive and MrgX1 PAM inactive.
For CCOC(=O)c1cnc2c(OC)cccc2c1Oc1ccccc1 the results were MrgX1 antagonist inactive, Kir21 inh -7.94*, RGS4 act inactive, MrgX1 ag inactive, RGS4 inh inactive and MrgX1 PAM inactive.
CCC(C)NS(=O)(=O)c1ccc(N)cc1 (centres undefined) was read as MrgX1 antagonist inactive, Kir21 inh 1.74, RGS4 act inactive, MrgX1 ag inactive, RGS4 inh inactive and MrgX1 PAM inactive.
For COc1ccc(NC(=O)c2c(-c3c(Cl)cccc3Cl)noc2C)c(OC)c1 the results were MrgX1 antagonist inactive, Kir21 inh 0.86, RGS4 act inactive, MrgX1 ag inactive, RGS4 inh inactive and MrgX1 PAM inactive.
Screening Cn1nc(C(F)(F)F)c(-c2ccc(F)cc2)c1NC(=O)Nc1ccc(F)cc1 returned MrgX1 antagonist -5.36*, Kir21 inh 0.63, RGS4 act inactive, MrgX1 ag inactive, RGS4 inh inactive and MrgX1 PAM inactive.
Screening O=C(OCC1OC(n2ncc(=O)[nH]c2=O)C(OC(=O)c2ccccc2)C1OC(=O)c1ccccc1)c1ccccc1 (centres undefined) returned MrgX1 antagonist inactive, Kir21 inh -0.49, RGS4 act -7.2*, MrgX1 ag inactive, RGS4 inh inactive and MrgX1 PAM inactive.
`Oc1cc(-c2ccccc2)c2ccccc2c1` gave MrgX1 antagonist inactive, Kir21 inh -4.64*, RGS4 act inactive, MrgX1 ag inactive, RGS4 inh inactive and MrgX1 PAM inactive.
For Cc1cc(-c2ccccc2)n2ncc(-c3ccccc3)c2n1 the results were MrgX1 antagonist inactive, Kir21 inh 0.86, RGS4 act inactive, MrgX1 ag inactive, RGS4 inh inactive and MrgX1 PAM inactive.
Screening Cn1c(CNc2ccc(F)cc2)nc2ccccc21 returned MrgX1 antagonist inactive, Kir21 inh 1.59, RGS4 act inactive, MrgX1 ag inactive, RGS4 inh inactive and MrgX1 PAM inactive.
`COCC(=O)NNC(=S)Nc1cccc(C)c1C` gave MrgX1 antagonist -5.07*, Kir21 inh 0.05, RGS4 act inactive, MrgX1 ag inactive, RGS4 inh inactive and MrgX1 PAM inactive.
For CCN(CC)CC#CC(C)(C)OC(C)=O the results were MrgX1 antagonist inactive, Kir21 inh -1.4, RGS4 act inactive, MrgX1 ag inactive, RGS4 inh inactive and MrgX1 PAM inactive.
CCN(CC)CCNC(=O)C1c2ccccc2Oc2ccccc21 was read as MrgX1 antagonist inactive, Kir21 inh 0.24, RGS4 act -7.23*, MrgX1 ag inactive, RGS4 inh inactive and MrgX1 PAM inactive.
`O=C(Cc1cccs1)NNC(=S)NC(=O)c1ccco1` gave MrgX1 antagonist inactive, Kir21 inh -0.43, RGS4 act inactive, MrgX1 ag inactive, RGS4 inh inactive and MrgX1 PAM inactive.
For Oc1ccccc1C1=Nc2nc3ccccc3n2C(c2ccccc2)C1 (centres undefined) the results were MrgX1 antagonist inactive, Kir21 inh -0.42, RGS4 act inactive, MrgX1 ag inactive, RGS4 inh inactive and MrgX1 PAM 16.8*.
